Results taken from ChEMBL document CHEMBL1275590, “Novel arylimidamides for treatment of visceral leishmaniasis” (Antimicrob Agents Chemother, 2010).
Activity calls are given as the source filed them.

Legend:
[1] = tested on: Mus musculus; experiment: Renal toxicity in BALB/c mouse assessed as phosphorus level in serum at 50 mg/kg/day, po administered for five days (Rvb= 5.3 mg/dl); assay type: organism-based; parameters: route oral; settings: in vivo
In short: (§1)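 Female BALB/c mice (n = 5 per dose), dosed once daily for 5 consecutive days p.o. (20 ml/kg) or i.v. (10 ml/kg) with compound in sterile water, prepared fresh daily under yellow light. Vehicle controls n = 5 per route. Clinical observations, body weights, serum chemistry and hematology on day 6 before necropsy; histopathology of formalin-fixed tissues. Chemistry analysed by one-way ANOVA with Dunnett's posttest.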

[2] = tested on: Mus musculus; experiment: Hepatotoxicity in BALB/c mouse assessed as alkaline phosphatase level in serum at 20 mg/kg/day, iv administered for five days (Rvb= 134 U/L); assay type: toxicity, organism-based; parameters: route intravenous; settings: in vivo
[3] = AUC (0 to infinity) in Swiss Webster mouse at 4.9 mg/kg, iv by HPLC-MS/MS analysis; assay type: ADME, organism-based; parameters: time infinity, dose 4.9 mg/kg, route intravenous; settings: plasma
In short: (§2)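 Male Swiss Webster mice, n = 3 per time point. For i.v., the compound was dissolved in sterile water, diluted 1:1 with 2× saline, and given as a tail-vein bolus over ~10–20 s. For p.o., it was given by gavage in sterile water. Dose volume was 5 ml/kg. Terminal plasma was taken from 5 min to 72 h and measured by HPLC-MS/MS (calibration 2.5–10,000 nM). Parameters came from noncompartmental analysis.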

[4] = Half life in Swiss Webster mouse at 4.9 mg/kg, iv by HPLC-MS/MS analysis; assay type: ADME, organism-based; parameters: dose 4.9 mg/kg, route intravenous; settings: in vivo; in short: as §2
[5] = Cmax in Swiss Webster mouse at 66 mg/kg, po by HPLC-MS/MS analysis; assay type: ADME, organism-based; parameters: dose 66 mg/kg, route oral; settings: in vivo; in short: as §2
[6] = Half life in golden Syrian hamster liver microsome by HPLC-MS/MS analysis in presence of 10 uM NADPH; assay type: ADME, Mesocricetus auratus; settings: liver microsomes
In short: (§3)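 Pooled liver microsomes with NADPH. Substrate at final 0.1, 1.0 and 10 μM with 0.5% DMSO, incubated up to 60 min at 37°C. Reactions were stopped with 7:1 methanol-water containing 0.1% TFA and 30 nM internal standard. Remaining substrate was measured by HPLC-MS/MS, and t1/2 came from a one-phase exponential decay fit.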

[7] = tested on: Leishmania amazonensis; experiment: Antileishmanial activity against intracellular Leishmania amazonensis amastigotes; assay type: functional, organism-based
[8] = tested on: Mus musculus; experiment: Hepatotoxicity in BALB/c mouse assessed as ALT level in serum at 5 mg/kg/day, iv administered for five days (Rvb= 34 U/L); assay type: toxicity, organism-based; parameters: route intravenous; settings: in vivo
[9] = Oral bioavailability in Swiss Webster mouse at 66 mg/kg by HPLC-MS/MS analysis; assay type: ADME, organism-based; settings: in vivo
In short: (§4)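 Male Swiss Webster mice (n = 3 per time point), single dose by oral gavage (sterile water solution) or tail-vein bolus i.v. (water diluted 1:1 with 2× saline, over ~10–20 s); dose volume 5 ml/kg. Terminal blood sampled from 5 min to 72 h postdose; plasma quantified by HPLC-MS/MS (positive-ion SRM). Noncompartmental analysis gave Cmax, Tmax, AUC0-∞, CL, Vss; bioavailability from p.o. versus i.v. exposure.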

[10] = tested on: Mus musculus; experiment: Toxicity in BALB/c mouse assessed as hyperactivity at 150 mg/kg/day, po administered for five days measured on day 5; assay type: organism-based; parameters: route oral; settings: in vivo; in short: as §1
[11] = Half life in human liver microsome by HPLC-MS/MS analysis in presence of 10 uM NADPH; assay type: ADME; settings: liver microsomes
In short: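 Pooled liver microsomes (human, mouse, rat) with NADPH. Substrate added from DMSO to final 0.1, 1.0 or 10 μM, with 0.5% (vol/vol) organic solvent. Incubated at 37°C for up to 60 min. Stopped with 2 volumes of 7:1 methanol-water containing 0.1% TFA and 30 nM internal standard, then centrifuged. Remaining substrate was measured by HPLC-MS/MS, and t1/2 was obtained by one-phase exponential decay fit (t1/2 = 0.693/k).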

[12] = tested on: Mus musculus; experiment: Renal toxicity in BALB/c mouse assessed as blood urea nitrogen level in serum at 50 mg/kg/day, po administered for five days (Rvb= 29 mg/dl); assay type: organism-based; parameters: route oral; settings: in vivo; in short: as §1
[13] = tested on: Mus musculus; experiment: Hepatotoxicity in BALB/c mouse assessed as AST level in serum at 5 mg/kg/day, iv administered for five days (Rvb= 65 U/L); assay type: toxicity, organism-based; parameters: route intravenous; settings: in vivo
[14] = tested on: Mus musculus; experiment: Renal toxicity in BALB/c mouse assessed as blood urea nitrogen level in serum at 20 mg/kg/day, iv administered for five days (Rvb= 20 mg/dl); assay type: organism-based; parameters: route intravenous; settings: in vivo; in short: as §1
[15] = tested on: Mus musculus; experiment: Hepatotoxicity in BALB/c mouse assessed as phosphorus level in serum at 25 mg/kg/day, po administered for five days (Rvb= 5.3 mg/dl); assay type: toxicity, organism-based; parameters: route oral; settings: in vivo
[16] = Volume of distribution in Swiss Webster mouse at 1 mg/kg, iv by HPLC-MS/MS analysis; assay type: ADME, organism-based; parameters: dose 1 mg/kg, route intravenous; settings: in vivo; in short: as §4
[17] = tested on: Mus musculus; experiment: Hepatotoxicity in BALB/c mouse assessed as alkaline phosphatase level in serum at 25 mg/kg/day, po administered for five days (Rvb= 129 U/L); assay type: toxicity, organism-based; parameters: route oral; settings: in vivo
[18] = Half life in human liver microsome by HPLC-MS/MS analysis in presence of 0.1 uM NADPH; assay type: ADME; settings: liver microsomes; in short: as §3
[19] = tested on: Mus musculus; experiment: Hepatotoxicity in BALB/c mouse assessed as AST level in serum at 100 mg/kg/day, po administered for five days (Rvb= 70 U/L); assay type: toxicity, organism-based; parameters: route oral; settings: in vivo
[20] = tested on: Leishmania donovani; experiment: Antileishmanial activity against Leishmania donovani promastigotes in po dosed BALB/c mouse assessed as inhibition of liver parasitemia; assay type: functional, organism-based
In short: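 Murine VL model in L. donovani-infected mice. Compounds were dissolved in water and given i.p. or p.o. once daily for 5 days (4 days for one i.p. regimen). Liver parasitemia was compared with untreated controls by unpaired Student's t test, P ≤ 0.05.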

[21] = Induction of mutagenicity in Salmonella serovar Typhimurium TA 100 assessed as number of revertant colonies at 5 ug by Ames assay in presence of Aroclor 1254-induced rat liver S9 metabolic activation system; assay type: toxicity, subcellular, Salmonella enterica subsp. enterica serovar Typhimurium
In short: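 Ames plate incorporation with S. Typhimurium TA98 and TA100, with or without Aroclor 1254-induced rat liver S9 (10% vol/vol). Compound was dissolved in sterile water and serially diluted to 1–500 μg/plate. Positive controls were 2-nitrofluorene and sodium azide without S9, and 2-aminoanthracene with S9; sterile water and DMSO served as vehicles. Revertant colonies and background lawn were scored. A mutagen was defined as a mean revertant count at least 2-fold over solvent control. Single experiment.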

[22] = tested on: Mus musculus; experiment: Hepatotoxicity in BALB/c mouse assessed as alkaline phosphatase in serum at 150 mg/kg/day, po administered for five days (Rvb= 129 U/L); assay type: toxicity, organism-based; parameters: route oral; settings: in vivo
[23] = tested on: Mus musculus; experiment: Toxicity in BALB/c mouse assessed as occurrence of tremor at 50 mg/kg, iv; assay type: organism-based; parameters: dose 50 mg/kg, route intravenous; settings: in vivo
In short: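 Single-dose escalation: female BALB/c mice (n = 1 per dose level) given one i.v. dose in sterile water (10 ml/kg), 5–50 mg/kg, observed for 2 days.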

[24] = tested on: Leishmania donovani; experiment: Antileishmanial activity against Leishmania donovani WR378 infected in golden Syrian hamster assessed as reduction in bone marrow parasitemia at 30 mg/kg/day, po administered for five days; assay type: functional; settings: 120 h
In short: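 11-day golden hamster VL model adapted from an 8-day method, using L. donovani WR378 metacyclic promastigotes. Dosing was oral, once daily for 5 days. Animals were euthanized on day 11 post-infection. Liver, spleen and femoral bone marrow (flushed with Schneider's medium) were harvested.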

[25] = tested on: Mus musculus; experiment: Hepatotoxicity in BALB/c mouse assessed as AST level in serum at 30 mg/kg/day, iv administered for five days (Rvb= 65 U/L); assay type: toxicity, organism-based; parameters: route intravenous; settings: in vivo

SMILES | Activity [1] [mg/dL] | Activity [2] [U/L] | half-life [6] [h] | IC50 [7] [nM] | Activity [8] [U/L] | half-life [11] [h] | Activity [12] [mg/dL] | Activity [13] [U/L] | Activity [14] [mg/dL] | Activity [15] [mg/dL] | Vd [16] [L/kg] | Activity [17] [U/L] | half-life [18] [h] | also measured
CCOc1cc(NC(=N)c2ccccn2)ccc1-c1ccc(-c2ccc(NC(=N)c3ccccn3)cc2OCC)o1 | 7.2 | 107 | > 2 | 120 | 43 | > 2 | 27 | 80 | 27 | 6.9 | 36 | 136 | > 2 | AUC(0-inf) [3]: 4.5 µM·h; half-life [4]: 18 h; Cmax [5]: 400 nM; bioavailability [9]: 9.3%; Activity [10]: Toxic
CC(C)Oc1cc(NC(=N)c2ccccn2)ccc1-c1ccc(-c2ccc(NC(=N)c3ccccn3)cc2OC(C)C)o1 | 8.3 | 104 | > 2 | 87 | 36 | > 2 | 25 | 76 | 26 | 7 | 14 | 126 | > 2 | Activity [19]: 68 U/L; Activity [20]: Active; Activity [21]: 154; Activity [22]: 142 U/L; Activity [23]: Toxic; inhibition in vivo at 30 mg/kg/day [24]: 24%; Activity [25]: 73 U/L
